From paper PMC5693771 (Bioorganic & medicinal chemistry letters, 2017)
“Also recorded” adds a separate entry of the source.

Tests used:
[1] = system: HCV genotype 1b RNA replication; test: HCV genotype 1b subgenomic replicon assay in Huh-7 cells; assay type: cell-based, Hepatitis C virus (HCV); details: for EC90: Hepatitis C virus, GETYPE1B, Huh-7, read-out: Anti HCV activity EC90
In short: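 Each assay was run in replicate. Values are the mean and SD of three replicates.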

Huh-7 cells = test: Cytotoxicity in Huh-7 cells; assay type: cell-based; details: all four tested cell lines (Huh-7, PBM, CEM, Vero)

| Structure (SMILES) | EC90 [1] | also measured |
| --- | --- | --- |
| O=c1ccn([C@@H]2O[C@H](CO)[C@@H](O)C2(Br)Br)c(=O)[nH]1 [Compound 10a] |  | Concentration up to which no antiviral (anti-HCV) activity was shown ([1]; HCV genotype 1b replicon, Huh-7 cells): > 33 µM |
| CC(C)OC(=O)[C@H](C)N[P@](=O)(OC[C@H]1O[C@@H](n2cnc3c(N)ncnc32)C(Br)(Br)[C@@H]1O)Oc1ccccc1 [Compound 13c] | > 10 µM |  |
| CC(C)OC(=O)[C@H](C)N[P@](=O)(OC[C@H]1O[C@@H](n2ccc(=O)[nH]c2=O)C(Br)(Br)[C@@H]1O)Oc1ccccc1 [Compound 13a] |  | Cellular toxicity (in words) (Huh-7 cells): non-toxic; also recorded: no observed toxicity |
| CC(C)OC(=O)[C@H](C)N[P@](=O)(OC[C@H]1O[C@@H](n2cnc3c(=O)[nH]c(N)nc32)C(Br)(Br)[C@@H]1O)Oc1ccccc1 [Compound 13d] | > 10 µM |  |
| Nc1ccn([C@@H]2O[C@H](CO)[C@@H](O)C2(Br)Br)c(=O)n1 [Compound 10b] | > 10 µM |  |
